Key:
Mus musculus [1] = assay: Apparent volume of distribution in mice after oral administration of 100 mg/kg of dose; format: ADME, organism-based; set-up: dose 100 mg/kg, route oral; settings: in vivo
How it was run: (§1)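 Female NIH-Swiss mice, 24–28 g. Compounds dissolved in physiological saline at 15 mg/mL and given once, either intragastrically or iv via tail vein over 30 s, at 100 or 106.8 mg/kg (equimolar). Three mice per time point, killed by heart puncture under ether. Serum and brain stored at -20 °C. Brain homogenized 1:1 (g:mL) in isotonic phosphate buffer, pH 7.4. Analysis by reversed-phase HPLC with UV at 260 nm and an internal standard. Noncompartmental pharmacokinetics, AUC by Lagrange polynomial integration.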

[2] = Half-life in mouse serum after oral administration of 100 mg/kg of dose; format: ADME, organism-based; set-up: dose 100 mg/kg, route oral; how it was run: as §1
Mus musculus [3] = assay: Bioavailability in mouse serum after oral administration of 100 mg/kg of dose; format: ADME, organism-based; settings: in vivo
Mus musculus [4] = assay: Bioavailability in mouse serum after intravenous administration of equimolar doses of ( 2'F-ara-ddI + 2'F-ara-ddP); format: ADME, organism-based; settings: in vivo
Mus musculus [5] = assay: Bioavailability in mouse brain after intravenous administration of equimolar doses of ( 2'F-ara-ddI + 2'F-ara-ddP); format: ADME, organism-based; settings: in vivo
[6] = Evaluated for the maximum serum concentration administered at 1 hour in mice; format: ADME, organism-based; settings: mouse
How it was run: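 Serum drug level in female NIH-Swiss mice after a single intragastric dose in saline, 100 mg/kg for the prodrug or an equimolar dose for the parent. Blood drawn by heart puncture under ether, three mice per time point. Serum analyzed by reversed-phase HPLC with UV at 260 nm; detection limit 50–100 ng/mL. Peak concentration read from the concentration–time profile and given as mean ± SD.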

Mus musculus [7] = assay: Apparent clearance in mice after oral administration of 100 mg/kg of dose; format: ADME, organism-based; set-up: dose 100 mg/kg, route oral; settings: in vivo; how it was run: as §1
Mus musculus [8] = assay: Bioavailability in mouse serum after oral administration of equimolar doses of ( 2'F-ara-ddI + 2'F-ara-ddP); format: ADME, organism-based; settings: in vivo
Mus musculus [9] = assay: Bioavailability in mouse brain after oral administration of equimolar doses of ( 2'F-ara-ddI + 2'F-ara-ddP); format: ADME, organism-based; settings: in vivo
How it was run: (§2)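 Single-dose pharmacokinetics in female NIH-Swiss mice given the compound in saline, either intragastrically or iv via tail vein over 30 s. Three mice sampled per time point. Serum or brain homogenate assayed by HPLC-UV at 260 nm. AUC calculated by Lagrange polynomial integration. Bioavailability taken as the ratio of oral to iv AUC.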

[10] = Half-life in mouse brain after intravenous administration of 100 mg/kg of dose
Mus musculus [11] = assay: Apparent clearance in mice after intravenous administration of 105.1 mg/kg of dose; format: ADME, organism-based; set-up: dose 105.1 mg/kg, route intravenous; settings: in vivo
Mus musculus [12] = assay: Bioavailability in mouse serum after intravenous administration of 105.1 mg/kg of dose; format: ADME, organism-based; settings: in vivo
[13] = Half-life in mouse brain after oral administration of 100 mg/kg of dose; format: ADME, organism-based; set-up: dose 100 mg/kg, route oral; how it was run: as §1
Mus musculus [14] = assay: Bioavailability in mouse brain after oral administration of 100 mg/kg of dose; format: ADME, organism-based; settings: in vivo; how it was run: as §2
[15] = Half-life in mouse serum after intravenous administration of 100 mg/kg of dose
[16] = Apparent volume of distribution in mice after intravenous administration of 105.1 mg/kg of dose; format: ADME, organism-based; set-up: dose 105.1 mg/kg, route intravenous; settings: mouse, in vivo, read-out: Vss
[17] = Bioavailability after oral administration of 100 mg/kg of dose in mouse; format: ADME, organism-based; settings: in vivo; how it was run: as §2
Mus musculus [18] = assay: Bioavailability in mouse brain after intravenous administration of 105.1 mg/kg of dose; format: ADME, organism-based; settings: in vivo

Vss (Mus musculus [1]) | half-life [2] | AUC (Mus musculus [3]) | AUC (Mus musculus [4]) | AUC (Mus musculus [5]) | Cmax [6] | CI (Mus musculus [7]) | AUC (Mus musculus [8]) | AUC (Mus musculus [9]) | half-life [10] | CI (Mus musculus [11]) | AUC (Mus musculus [12]) | half-life [13] | AUC (Mus musculus [14]) | half-life [15] | Vd [16] | bioavailability [17] | AUC (Mus musculus [18]) | SMILES
14.5 L/kg | 257 min | 154 uM L | 132 uM L | 48 uM L | 48.1 µM | 2.88 L/h/kg | 134 uM L | 47.9 uM L |  |  |  |  |  |  |  |  |  | OCC1CC(F)C(n2cnc3c(O)ncnc32)O1 (configuration not stated)
2.32 L/kg | 47.4 min | 153 uM L |  |  |  | 2.9 L/h/kg |  |  | 25.2 min | 1.76 L/h/kg | 252 uM L | 39 min | 32.3 uM L | 24 min | 1.12 L/kg | 60.7% | 120 uM L | OCC1CC(F)C(n2cnc3cncnc32)O1 (configuration not stated)

From ChEMBL document CHEMBL1127674, “Enhanced brain delivery of an anti-HIV nucleoside 2'-F-ara-ddI by xanthine oxidase mediated biotransformation” (J Med Chem, 1994)
